EphB4 antag = antagonists of human EphB4-ephrin-B2 interaction; P54760; inhibition, % at 7 µM; 97,000 compounds, 0.15% hits; AID 720; EphB4 LBD / TNYL-RAW-Alexa532 peptide, fluorescence polarization;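 active = inhibition above the screen-wide mean inhibition plus 3 SD, cut at about 15% in these data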;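 note: 0% = DMSO wells and 100% = excess unlabeled TNYL-RAW peptide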
Target sequence (P54760 whole entry, looked up, the tested form may be a part): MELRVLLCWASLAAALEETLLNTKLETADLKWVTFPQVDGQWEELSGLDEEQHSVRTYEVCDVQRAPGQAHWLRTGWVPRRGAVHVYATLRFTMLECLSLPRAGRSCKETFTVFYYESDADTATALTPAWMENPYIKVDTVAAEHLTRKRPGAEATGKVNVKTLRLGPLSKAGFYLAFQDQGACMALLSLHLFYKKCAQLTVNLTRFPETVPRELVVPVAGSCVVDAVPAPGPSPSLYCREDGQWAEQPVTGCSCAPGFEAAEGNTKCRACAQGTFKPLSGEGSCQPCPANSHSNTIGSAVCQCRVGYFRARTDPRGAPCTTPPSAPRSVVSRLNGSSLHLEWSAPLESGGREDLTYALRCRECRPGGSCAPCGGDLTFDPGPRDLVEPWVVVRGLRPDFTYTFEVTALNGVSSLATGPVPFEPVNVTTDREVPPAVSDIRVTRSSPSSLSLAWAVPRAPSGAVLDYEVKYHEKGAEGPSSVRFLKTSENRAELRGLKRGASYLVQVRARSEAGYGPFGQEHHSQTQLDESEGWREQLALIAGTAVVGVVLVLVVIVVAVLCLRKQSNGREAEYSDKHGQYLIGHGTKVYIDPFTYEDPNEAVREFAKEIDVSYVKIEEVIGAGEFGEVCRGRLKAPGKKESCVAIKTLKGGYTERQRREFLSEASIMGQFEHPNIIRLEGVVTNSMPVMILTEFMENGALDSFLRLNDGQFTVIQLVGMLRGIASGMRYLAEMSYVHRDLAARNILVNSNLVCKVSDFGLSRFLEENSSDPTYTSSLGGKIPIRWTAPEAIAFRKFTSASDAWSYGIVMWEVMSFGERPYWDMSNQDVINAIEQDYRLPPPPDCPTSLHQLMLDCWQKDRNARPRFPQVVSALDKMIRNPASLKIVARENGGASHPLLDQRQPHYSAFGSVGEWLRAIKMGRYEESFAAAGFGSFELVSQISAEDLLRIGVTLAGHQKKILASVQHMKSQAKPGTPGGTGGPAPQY
HIV Rev-RRE inh = inhibitors of HIV-1 Rev-RRE RNA interaction | P05866 | Rev peptide-RRE RNA binding, FRET | inhibition, % at 8 µM | 97,000 compounds, 0.79% hits;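 active = inhibition above the screen-wide mean plus 3 SD, cut at about 35% in these data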;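 note: 0% = median DMSO wells and 100% = median Neomycin B control wells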
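Assay system: Labelled RRE RNA duplex and labelled Rev peptide | Times: 5 min preincubation and 15 min binding, 25 °C | Detection: FRET, ex 480 nm, em 540 and 671 nm | Evaluation: % inhibition of FRET ratio versus controls | Benchmarks: DMSO wells as 0% and neomycin B wells as 100% inhibition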
CD11b adhes inh = inhibitors of human CD11b/CD18 binding to fibrinogen. K562 CD11b/CD18 adhesion to fibrinogen, ATPlite luminescence; Mn2+ added to activate the integrin. inhibition, % at 10 µM. P05107+P11215. 93,000 compounds, 0.54% hits;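 active = primary inhibition of 50% or more at 10 µM, then 40% or more on retest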
Phagocyt inh = blocks phagocytosis by macrophages | J774A.1 macrophage IgG-bead phagocytosis, imaging | inhibition, % at 5 µM | 110,000 compounds, 0.07% hits | AID 1029;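 active = inhibition above the mean of the plate negative controls plus 5 SD, cut at about 13% in these data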;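 note: phagocytic index as fraction of beads internalized from green versus red external bead signal; plate controls were DMSO negative control for no effect and cytochalasin-D positive control for full effect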
Mac1 fbg enh = CD11b/CD18-fibrinogen binding enhancement; P05107+P11215; K562 CD11b/CD18 adhesion to fibrinogen, ATPlite luminescence; activation, % at 10 µM; 93,000 compounds, 0.07% hits;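 active = 10 µM primary screen giving 50% or more activity, confirmed by 40% or more on retest at that dose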
Smad3 FoxH1 inh = inhibitors of human Smad3 transcription factor binding; P84022; TR-FRET Smad3/Dy647-FoxH1 peptide binding, europium anti-His; inhibition, % at 25 µM; 88,000 compounds, 0.29% hits; AID 630;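 active = compounds that reduce the energy-transfer binding signal between the protein and its labelled peptide by more than half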;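 note: 0% = Smad3 plus labelled peptide maximal FRET and 100% = peptide-only background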
Starred values were filed as active, the others as inactive; . = no result shown; ! = a repeat was not active; [ ] = remark or other dose. Most compounds without a hit are left out; they make up all but 1.3% or so of the library.

SMILES	EphB4 antag	HIV Rev-RRE inh	CD11b adhes inh	Phagocyt inh	Mac1 fbg enh	Smad3 FoxH1 inh
Cn1nnnc1Sc1nc(-c2cccnc2)nc2ccccc12	.	.	.	.	.	6
O=c1[nH]c(=O)n(C2CCCCCC2)c(O)c1C=NCc1ccc(F)cc1	14	11	8	-1	-3	-8
O=C(CSc1nc2ccccc2c(=O)n1-c1ccccc1)N1CCN(CCO)CC1	-3	0	-15	-1	-2	11
CCN(CC)c1ccc2cc(C(N)=O)c(=O)oc2c1	3	41*	.	.	.	3
COc1ccc(S(=O)(=O)Nc2cc(Sc3ncn[nH]3)c(O)c3ccccc23)cc1	-4	-10	90*	2	-5	.
O=C1C2CCCN2c2ccc(S(=O)(=O)N3CCOCC3)cc2N1Cc1ccccc1F (centres undefined)	6	7	.	.	.	.
CCN1CCC2(CC1)C(C#N)=C(N)Oc1c2sc2nc(C)cc(C)c12	-2	66*	3	0	-2	-1
Cc1ccc(C(C)C)c(OCCNc2nc3c(c(=O)n(C)c(=O)n3C)n2C)c1	.	.	.	.	.	-10
C[C@H](CCC(=O)O)[C@H]1CC[C@H]2[C@@H]3[C@@H](O)C[C@H]4C[C@@H](O)CC[C@]4(C)[C@H]3C[C@@H](O)[C@]12C	.	.	.	.	.	12
Cc1oc(=O)c(NC(=O)c2ccccc2)cc1C(=O)c1ccccc1	-3	-1	.	.	.	.
CC1CCCCN1c1cc(C#N)c(C#N)cc1[N+](=O)[O-] (centres undefined)	-6	-2	-10	-2	-3	.
COc1ccc(NC(=O)c2sc3nc(Cc4ccccc4)cc(C(F)(F)F)c3c2N)cc1OC	.	.	.	-6	.	.
C/C(N[O-])=C(\C)[N+]([O-])=[Co].CC(=N\[O-])/C(C)=N/[O-].O[C@@H]1[CH-]CCCC1.c1ccncc1	.	.	.	.	.	71*
O=C(CCc1ccc(S(=O)(=O)N2CCOCC2)cc1)Nc1nc(COc2ccccc2)cs1	0	10	87*	-1	-5	.
N[C@@](CCc1ccccc1)(C(=O)O)c1ccccc1	.	.	.	.	.	3
COc1ccccc1NC(=O)c1sc2nc(Cc3ccccc3)cc(C(F)(F)F)c2c1N	5	44*	-4	-1	-6	.
CCN(CC)c1ccc2cc(C=O)c(=O)oc2c1	0	140*[fluorescence artefact?]	16	3	-10	-10
N#C/C(=N\O)c1nc(-c2ccccc2)cs1	6	9	66*!	0	-5	3
COC(=O)[C@@H]1O[C@H](SCCN)[C@@H](O)[C@H](O)[C@H]1O	.	.	.	.	.	39
COC(=O)c1ccc(NC(=O)CCn2c(=O)oc3ccccc32)cc1	2	0	5	0	-6	-7
O=C(O)c1c(-c2c3ccc(=O)cc-3oc3cc(O)ccc23)cc2ccccc2c1-c1ccccc1	.	.	.	.	.	22
O=C(Nc1nc2c(s1)CN(Cc1ccccc1)CC2)c1cccc(S(=O)(=O)N2CCc3ccccc32)c1	-6	122*[fluorescence artefact?]	.	.	.	25
CCN(CC)c1ccc(C=N/C(C#N)=C(\N)C#N)cc1	-2	53*	4	9	-4	0
COc1ccc(S(=O)(=O)Nc2ccc(N(C)C(C)=O)cc2)cc1	-1	6	-24	192*	0	-12
Cc1cc(C(=O)CSC(=S)SC(C)(C)C)ccc1Cl	.	.	.	.	.	16
SMILES	EphB4 antag	HIV Rev-RRE inh	CD11b adhes inh	Phagocyt inh	Mac1 fbg enh	Smad3 FoxH1 inh
CCN(CC)c1ccc2cc(C(C)=O)c(=O)oc2c1	1	126*[fluorescence artefact?]	3	-1	-1	1
Cc1ccc(C2CC(=O)N3CN(c4ccc(Br)cc4)CSC3=C2C#N)o1 (centres undefined)	3	45*	3	1	-5	9
O=c1[nH]c(Nc2ccccc2)cc2ccccc12	0	61*	.	.	.	58*
Cc1cc(=O)n2nc(N3CCC(C(=O)NCCC4=CCCCC4)CC3)sc2n1	.	.	.	.	.	-5
C[N+](C)(C)c1ncnc2c1ncn2[C@@H]1CCCCO1	.	.	.	.	.	8
O=C(Nc1nc(=S)ss1)c1ccc(Cl)cc1Cl	4	0	114*	.	-7	5
CC1=NN(C(=O)c2ccc(Br)cc2)C(O)(C(F)(F)OC(F)(F)F)C1 (centres undefined)	-7	7	93*	-2	-11	.
CCN(C(=O)c1ccc(C(C)(C)C)cc1)c1nnc(Cn2nnc3ccccc32)s1	-2	3	99*	-1	-11	-3
CC(C)(C)C(=O)Nc1ccc(-c2cn3ccsc3n2)cc1	1	7	61*	2	-9	-1
CCN1/C(=C/c2ccc3ccccc3[n+]2CC)C=Cc2ccccc21	-8	18	94*	2	-6	-34
Cc1ccc(S(=O)(=O)Nc2nc3ccccc3s2)cc1	-8	0	5	0	-2	-10
N#Cc1cc2c(nc1SCc1ccccc1)CCCC2	.	.	.	-3	.	.
COCc1nnc(NC(=O)CC(c2ccccc2)c2ccccc2)s1	17*	0	.	.	.	-21
CCCc1cc(=O)[nH]c(SCC)n1	-2	4	.	.	.	16
Cc1ccc(S(=O)(=O)CC2CSc3nc(N)cc(=O)n32)cc1 (centres undefined)	-9	5	1	-1	-3	3
Cc1cccn2c(=O)c3cc(C#N)c(=O)n(CC4CCCO4)c3nc12 (centres undefined)	8	15	3	-4	0	.
COC(=O)CSc1nc2cc(C)ccc2cc1C#N	1	12	-10	0	2	-11
COc1ccc(N2C(=O)CCC(C(=O)O)C2c2ccc(OC)c(OC)c2)cc1 (centres undefined)	-7	5	-12	-1	-2	.
O=S1(=O)CCN(c2ccccc2CC(c2c[nH]c3ccccc23)c2c[nH]c3ccccc23)CC1	.	.	.	.	.	88*
CCCCCCCCCCCCCCCC[n+]1cccc2ccccc21	.	.	106*	19	-7	.
Cc1cccc2c(C(=O)O)c3c(nc12)CCCCC3	17*	10	-5	-1	-1	.
Cc1ccc(C2C(C#N)=C(N)Oc3c2sc2ccccc32)o1 (centres undefined)	-11	94*[fluorescence artefact?]	2	0	11	8
Cc1cc(=O)[nH]c(SCC(=O)NCCc2ccccc2)n1	1	0	-28	0	0	96*
O=C(Nc1ccc(Cn2cccn2)cc1)c1ccc(COc2cccc(Br)c2)cc1	0	5	25	-1	6	.
CCOC(=O)c1c(NC(=S)NC(=O)c2cnn(CC)c2)sc2c1CCC(C)C2 (centres undefined)	-1	6	5	-2	157*	.
SMILES	EphB4 antag	HIV Rev-RRE inh	CD11b adhes inh	Phagocyt inh	Mac1 fbg enh	Smad3 FoxH1 inh
COc1cc2nc(SCc3ccc(F)cc3)n(Cc3cccs3)c(=N)c2cc1OC	2	0	.	.	.	.
CCCN1C(=O)/C(=C/c2c(NCCCOC(C)C)nc3c(C)cccn3c2=O)SC1=S	2	94*[fluorescence artefact?]	-10	5	7	0
COC(=O)c1ccc(COC(=O)c2[nH]c(C)c(C(C)=O)c2C)o1	1	6	76*	-1	-8	0
CCCOc1ccc(Br)cc1CSC(=N)N	.	.	102*	4	-7	.
Cc1cc(C)n(CC(=O)NCc2cc(-c3nn(C)c(=O)c4ccccc34)ccc2C)n1	8	-4	-7	-1	-4	-14
O=c1[nH]c(CN2CCCCC2)nc2c1C1(CCCC1)Cc1ccccc1-2	-10	4	.	.	.	7
CC(C)(CC(=O)Nc1ccccc1)C(=O)O	.	.	.	.	.	2
